Test results published in ChEMBL document CHEMBL3817780, “Structure-Based Design of 1,4-Dibenzoylpiperazines as β-Catenin/B-Cell Lymphoma 9 Protein-Protein Interaction Inhibitors” (ACS Med Chem Lett, 2016).
Active and inactive are the calls of the source. The rule behind the calls is not given here.

Tests used:
[1] = target: T1, beta-catenin-B-cell lymphoma 9 protein complex (Homo sapiens, UniProt P35222); assay: Competitive inhibition of wild type beta-catenin (unknown origin) expressed in Escherichia coli BL21 DE3 interaction with N-terminally biotinylated human BCL9 (350 to 375 residues) by alpha screen assay
T1 sequence (P35222 whole entry): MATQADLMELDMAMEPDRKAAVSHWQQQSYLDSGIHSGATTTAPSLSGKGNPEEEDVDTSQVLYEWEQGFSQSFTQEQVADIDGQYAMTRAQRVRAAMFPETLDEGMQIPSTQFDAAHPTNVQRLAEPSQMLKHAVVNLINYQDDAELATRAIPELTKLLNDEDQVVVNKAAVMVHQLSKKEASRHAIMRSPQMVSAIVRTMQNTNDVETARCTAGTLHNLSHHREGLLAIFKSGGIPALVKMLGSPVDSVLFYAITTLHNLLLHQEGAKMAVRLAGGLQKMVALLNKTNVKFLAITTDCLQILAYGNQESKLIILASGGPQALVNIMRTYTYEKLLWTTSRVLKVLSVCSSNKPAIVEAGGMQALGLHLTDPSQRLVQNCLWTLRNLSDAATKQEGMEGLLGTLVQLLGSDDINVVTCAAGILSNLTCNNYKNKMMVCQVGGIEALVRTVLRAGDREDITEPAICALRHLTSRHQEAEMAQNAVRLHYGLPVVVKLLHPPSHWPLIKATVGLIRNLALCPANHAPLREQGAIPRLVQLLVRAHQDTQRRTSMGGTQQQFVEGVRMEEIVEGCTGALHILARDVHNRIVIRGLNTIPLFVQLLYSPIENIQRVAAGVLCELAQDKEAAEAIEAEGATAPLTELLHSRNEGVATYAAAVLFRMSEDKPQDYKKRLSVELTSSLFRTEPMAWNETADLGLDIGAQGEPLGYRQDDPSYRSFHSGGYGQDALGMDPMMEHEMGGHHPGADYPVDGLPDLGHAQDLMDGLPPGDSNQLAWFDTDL
T1 sequence (O00512 whole entry): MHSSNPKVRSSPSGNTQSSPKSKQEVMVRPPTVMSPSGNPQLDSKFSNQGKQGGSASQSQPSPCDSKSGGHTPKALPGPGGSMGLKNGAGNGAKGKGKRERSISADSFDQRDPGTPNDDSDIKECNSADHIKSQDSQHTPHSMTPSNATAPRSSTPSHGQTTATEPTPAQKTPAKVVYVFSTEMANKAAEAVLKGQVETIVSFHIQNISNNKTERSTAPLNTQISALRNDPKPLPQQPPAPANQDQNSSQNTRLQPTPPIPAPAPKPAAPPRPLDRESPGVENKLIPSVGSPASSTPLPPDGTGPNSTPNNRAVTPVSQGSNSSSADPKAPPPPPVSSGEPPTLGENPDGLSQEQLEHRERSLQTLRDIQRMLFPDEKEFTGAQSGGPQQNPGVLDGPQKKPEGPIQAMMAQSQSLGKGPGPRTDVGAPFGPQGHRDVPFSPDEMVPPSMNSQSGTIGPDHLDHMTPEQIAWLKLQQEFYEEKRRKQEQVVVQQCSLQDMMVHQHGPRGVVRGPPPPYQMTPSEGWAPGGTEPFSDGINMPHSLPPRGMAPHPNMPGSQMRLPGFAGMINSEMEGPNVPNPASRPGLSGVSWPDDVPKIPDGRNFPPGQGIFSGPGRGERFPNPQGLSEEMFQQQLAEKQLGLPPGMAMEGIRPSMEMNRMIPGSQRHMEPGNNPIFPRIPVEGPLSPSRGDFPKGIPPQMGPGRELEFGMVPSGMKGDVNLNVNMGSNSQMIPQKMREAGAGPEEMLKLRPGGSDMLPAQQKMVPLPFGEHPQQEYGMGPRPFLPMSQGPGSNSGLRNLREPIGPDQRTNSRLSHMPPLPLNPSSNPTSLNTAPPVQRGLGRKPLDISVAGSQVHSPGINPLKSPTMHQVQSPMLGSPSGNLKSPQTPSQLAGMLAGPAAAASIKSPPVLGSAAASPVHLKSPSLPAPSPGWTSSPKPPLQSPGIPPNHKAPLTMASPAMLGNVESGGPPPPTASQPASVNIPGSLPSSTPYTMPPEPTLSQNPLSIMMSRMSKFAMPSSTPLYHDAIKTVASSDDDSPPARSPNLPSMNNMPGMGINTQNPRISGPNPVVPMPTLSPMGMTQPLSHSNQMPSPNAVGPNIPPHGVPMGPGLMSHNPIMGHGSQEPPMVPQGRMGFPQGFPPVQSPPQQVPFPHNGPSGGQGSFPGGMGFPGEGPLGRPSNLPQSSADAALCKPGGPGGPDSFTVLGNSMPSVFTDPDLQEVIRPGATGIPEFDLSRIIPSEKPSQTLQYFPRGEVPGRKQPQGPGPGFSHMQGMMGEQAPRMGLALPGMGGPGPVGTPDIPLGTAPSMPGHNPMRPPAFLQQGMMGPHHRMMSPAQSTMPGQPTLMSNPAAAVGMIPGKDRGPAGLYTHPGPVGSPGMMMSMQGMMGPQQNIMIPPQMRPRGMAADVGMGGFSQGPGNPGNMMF
Summary of the method: (§1)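 Competitive AlphaScreen binding assays run in parallel against wild-type β-catenin, one with the BCL9 partner and one with the E-cadherin partner; data given as mean ± standard deviation, n = 3.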

SW480 = assay: Cytotoxicity against Wnt-activated human SW480 cells assessed as reduction in cell viability after 72 hrs by MTS assay; type: functional, cell-based; details: SW480, 72 h
[2] = target: Cadherin-1/Transcription factor 7-like 2 (Homo sapiens, UniProt P12830+Q9NQB0); assay: Competitive inhibition of wild type beta-catenin (unknown origin) expressed in Escherichia coli BL21 DE3 interaction with N-terminally biotinylated human E-cadherin (824 to 887 residues) by alpha screen assay; summary of the method: as §1
Chain of Cadherin-1/Transcription factor 7-like 2 (Q9NQB0 whole entry, the tested form may be a part): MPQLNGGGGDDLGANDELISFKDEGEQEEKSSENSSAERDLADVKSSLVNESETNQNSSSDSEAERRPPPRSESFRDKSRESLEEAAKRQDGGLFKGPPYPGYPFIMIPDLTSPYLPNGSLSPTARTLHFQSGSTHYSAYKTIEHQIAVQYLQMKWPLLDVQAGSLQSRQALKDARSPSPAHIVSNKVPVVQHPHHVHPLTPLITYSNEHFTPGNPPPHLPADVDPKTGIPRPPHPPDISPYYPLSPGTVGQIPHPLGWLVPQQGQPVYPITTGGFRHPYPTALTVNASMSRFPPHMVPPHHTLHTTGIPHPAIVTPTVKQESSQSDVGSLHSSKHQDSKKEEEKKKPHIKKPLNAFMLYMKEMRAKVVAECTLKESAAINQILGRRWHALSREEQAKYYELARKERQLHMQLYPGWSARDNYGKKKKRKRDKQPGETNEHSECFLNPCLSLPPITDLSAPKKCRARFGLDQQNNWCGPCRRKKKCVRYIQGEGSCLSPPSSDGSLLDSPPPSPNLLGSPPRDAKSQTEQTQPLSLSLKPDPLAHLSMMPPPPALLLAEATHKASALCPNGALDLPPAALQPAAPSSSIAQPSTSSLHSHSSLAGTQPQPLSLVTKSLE
Chain of Cadherin-1/Transcription factor 7-like 2 (P12830 whole entry, the tested form may be a part): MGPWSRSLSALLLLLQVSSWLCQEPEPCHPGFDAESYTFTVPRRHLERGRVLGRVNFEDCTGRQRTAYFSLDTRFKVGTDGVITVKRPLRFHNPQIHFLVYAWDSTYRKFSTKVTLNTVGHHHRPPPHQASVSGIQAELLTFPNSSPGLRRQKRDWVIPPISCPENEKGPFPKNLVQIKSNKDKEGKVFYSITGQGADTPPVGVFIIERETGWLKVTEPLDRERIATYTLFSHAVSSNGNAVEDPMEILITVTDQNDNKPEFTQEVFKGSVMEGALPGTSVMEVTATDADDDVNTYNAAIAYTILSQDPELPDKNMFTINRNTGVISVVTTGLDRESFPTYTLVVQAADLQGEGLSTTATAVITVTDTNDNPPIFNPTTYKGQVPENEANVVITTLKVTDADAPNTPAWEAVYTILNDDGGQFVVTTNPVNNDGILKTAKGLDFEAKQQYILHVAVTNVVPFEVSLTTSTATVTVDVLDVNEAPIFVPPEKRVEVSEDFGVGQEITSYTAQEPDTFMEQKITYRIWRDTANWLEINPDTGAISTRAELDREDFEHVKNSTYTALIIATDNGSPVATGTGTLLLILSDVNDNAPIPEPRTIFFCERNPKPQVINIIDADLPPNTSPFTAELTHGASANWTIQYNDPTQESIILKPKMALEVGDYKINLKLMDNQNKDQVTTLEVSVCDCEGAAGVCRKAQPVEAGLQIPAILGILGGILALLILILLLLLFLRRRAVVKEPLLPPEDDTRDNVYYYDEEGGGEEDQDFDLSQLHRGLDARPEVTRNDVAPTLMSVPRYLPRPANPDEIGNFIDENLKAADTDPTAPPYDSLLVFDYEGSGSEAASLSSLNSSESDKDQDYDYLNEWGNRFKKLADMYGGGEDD

A549 [3] = assay: Selectivity ratio of IC50 for human A549 cells to IC50 for human HCT116 cells; type: functional
[4] = Cytotoxicity against Wnt-activated human HCT116 cells assessed as reduction in cell viability after 72 hrs by MTS assay; type: functional, cell-based; details: HCT-116, 72 h
[5] = Competitive inhibition of N-terminally fluorescein-labeled human BCL9 (350 to 375 residues) interaction with beta-catenin D145A/E155A double mutant (138 to 686 residues) (unknown origin) expressed in Escherichia coli BL21 DE3 after 3 hrs by fluorescence polarization assay
[6] = Competitive inhibition of N-terminally fluorescein-labeled human BCL9 (350 to 375 residues) interaction with beta-catenin E155A mutant (138 to 686 residues) (unknown origin) expressed in Escherichia coli BL21 DE3 after 3 hrs by fluorescence polarization assay
[7] = target: T2, Catenin beta-1 (Homo sapiens) (UniProt P35222); assay: Inhibition of beta-catenin (unknown origin) expressed in HEK293 cells up to 100 uM after 24 hrs by fopflash dual luciferase reporter gene assay; type: cell-based
T2 sequence (whole entry): T1 sequence (P35222 whole entry)
Summary of the method: (§2)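 HEK293 cells transfected with pcDNA3.1−β-catenin; TOPFlash reporter carries wild-type Tcf binding sites and FOPFlash carries mutant Tcf sites; luciferase activity read across a dose series; mean ± standard deviation, n = 2.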

A549 [8] = assay: Cytotoxicity against Wnt-signaling latent human A549 cells assessed as reduction in cell viability after 72 hrs by MTS assay; type: functional, cell-based; details: A549, 72 h
[9] = Selectivity ratio of IC50 for HEK293 cells to IC50 for human SW480 cells; type: ADME, cell-based; details: HEK293 cells versus SW480 cells, read-out: Ratio IC50
[10] = Competitive inhibition of N-terminally fluorescein-labeled human BCL9 (350 to 375 residues) interaction with beta-catenin D145A mutant (138 to 686 residues) (unknown origin) expressed in Escherichia coli BL21 DE3 after 3 hrs by fluorescence polarization assay
A549 [11] = assay: Selectivity ratio of IC50 for human A549 cells to IC50 for human SW480 cells; type: functional
[12] = Selectivity ratio of IC50 for human HEK293 cells to IC50 for human HCT116 cells; type: ADME, cell-based; details: HEK293 cells versus HCT116 cells, read-out: Ratio IC50
HEK293 = assay: Cytotoxicity against HEK293 cells assessed as reduction in cell viability after 72 hrs by MTS assay; type: cell-based; details: Homo sapiens, HEK293, 72 h
[13] = target: T2, Catenin beta-1 (Homo sapiens); assay: Inhibition of beta-catenin (unknown origin) expressed in HEK293 cells after 24 hrs by topflash dual luciferase reporter gene assay; type: cell-based; summary of the method: as §2
Homo sapiens = species on record: Homo sapiens; assay: Selectivity ratio of Ki for wild type beta-catenin (unknown origin)/ N-terminally biotinylated human BCL9 (350 to 375 residues) interaction to Ki for wild type beta-catenin (unknown origin)/N-terminally biotinylated human E-cadherin (824 to 887 residues) interaction

Question: With O=C(c1cc(F)cc(N2CCNCC2)c1)N1CCN(C(=O)c2ccc(O[C@H]3CCNC3)c(C3CCCC3)c2)CC1 as the compound, how does the Ki [1] read?
Answer: 53 µM

Question: With CC(C)c1cc2c(c(O)c1O)[C@@]1(C(=O)O)CCCC(C)(C)[C@@H]1CC2 [CARNOSIC ACID] as the compound, how does the Ki [1] read?
Answer: 5.3 µM

Question: With O=C(c1cc(F)cc(N2CCNCC2)c1)N1CCN(C(=O)c2ccc(O[C@H]3CCNC3)c(-c3ccc(F)cc3)c2)CC1 as the compound, how does the IC50 (SW480) read?
Answer: 86 µM

Question: With CCC1CCC(c2cc(C(=O)N3CCN(C(=O)c4cc(F)cc(N5CCNCC5)c4)CC3)ccc2O[C@H]2CCNC2)CC1 (stereo partly specified) as the compound, how does the Ki [1] read?
Answer: 170 µM

Question: With O=C(c1cc(F)cc(C2CCNCC2)c1)N1CCN(C(=O)c2ccc(O[C@H]3CCNC3)c(-c3ccc(F)cc3)c2)CC1 as the compound, how does the Ki [1] read?
Answer: 20 µM

Question: For Cl.Cl.O=C(c1cc(F)cc(N2CCNCC2)c1)N1CCN(C(=O)c2ccc(O[C@H]3CCNC3)c(C3CCCCC3)c2)CC1, which IC50 (SW480) is on record?
Answer: 22 µM

Question: What about the IC50 [2] of the same compound?
Answer: 550 µM

Question: What about the Ki [2] of the same compound?
Answer: 510 µM

Question: And the “Ratio IC50” value (A549 [3])?
Answer: >10

Question: And the IC50 [4]?
Answer: 26 µM

Question: And the Ki [5]?
Answer: 53 µM

Question: And the Ki [6]?
Answer: 39 µM

Question: What about the inhibition [7] of the same compound?
Answer: inactive

Question: And the IC50 (A549 [8])?
Answer: 300 µM

Question: And the IC50 [1]?
Answer: 5.6 µM

Question: What about the selectivity ratio [9] of the same compound?
Answer: 3

Question: What about the Ki [10] of the same compound?
Answer: 29 µM

Question: What about the “Ratio IC50” value (A549 [11]) of the same compound?
Answer: >10

Question: What about the selectivity ratio [12] of the same compound?
Answer: 3

Question: And the IC50 (HEK293)?
Answer: 130 µM

Question: What about the inhibition [13] of the same compound?
Answer: Dose-dependent effect

Question: Which results are given for Cl.Cl.O=C(c1cc(F)cc(N2CCNCC2)c1)N1CCN(C(=O)c2ccc(O[C@H]3CCNC3)c(C3CCC(C(F)(F)F)CC3)c2)CC1 (stereo partly specified)?
Answer: IC50 (SW480): 44 µM; Ratio IC50 (A549 [3]): >10; IC50 [4]: 39 µM; IC50 (A549 [8]): > 400 µM; Ki [1]: 16 µM; selectivity ratio [9]: 3; Ratio IC50 (A549 [11]): >10; selectivity ratio [12]: 3; IC50 (HEK293): 130 µM; inhibition [13]: Dose-dependent effect

Question: Which results are given for O=C(Nc1ccc(OC2CCNC2)c(-c2ccc(F)cc2)c1)c1ccc(O[C@H]2CCNC2)c(-c2ccc(F)c(F)c2)c1 (stereo partly specified)?
Answer: Ratio Ki (Homo sapiens): 125; Ki [1]: 2.1 µM

Question: Which Ki [1] does the source give for CC1(C)CCC(c2cc(C(=O)N3CCN(C(=O)c4cc(F)cc(N5CCNCC5)c4)CC3)ccc2O[C@H]2CCNC2)CC1 here?
Answer: 70 µM

Question: For NCCc1cc(F)cc(C(=O)N2CCN(C(=O)c3cnc(O[C@H]4CCNC4)c(-c4ccc(F)cc4)c3)CC2)c1, which Ki [1] is on record?
Answer: > 500 µM

Question: With O=C(c1cc(F)cc(N2CCNCC2)c1)N1CCN(C(=O)c2ccc(O[C@H]3CCNC3)c(C3CCC(F)(F)CC3)c2)CC1 as the compound, how does the Ki [1] read?
Answer: 45 µM
